This note sets out measurements from ChEMBL document CHEMBL4725343, “Medicinal Chemistry Optimization of a Diaminopurine Chemotype: Toward a Lead for Trypanosoma brucei Inhibitors” (J Med Chem, 2020).

What is called logD is lipophilicity at a set pH, counting ionised and neutral species. The Cmax is the maximum level reached in the sampled fluid or tissue. In general, Tmax refers to the time at which the peak concentration occurs. As a reminder, the AUC is the area under the concentration-time curve, a measure of exposure. Low readings indicate low exposure, high ones high exposure.

Series [1] in a line: Distribution coefficient between octanol and aqueous buffer, logD of the compound in pH 7.4 buffer by UPLC-MS-based shake flask method. Format: physicochemical. To be noted: octanol/water.
The nature of series [2]: Apparent permeability across apical to basolateral side in human Caco2 cells after 2 hrs. It is filed as ADME, cell-based. To be noted: caco-2, 2 h. For orientation: Caco-2 cells form a polarised layer with tight junctions and transporters.
Series [3] is described as follows: Apparent permeability across basolateral to apical side in human Caco2 cells after 2 hrs. It is filed as ADME, cell-based. To be noted: caco-2, 2 h.
The nature of series [4]: Apparent permeability across apical to basolateral side in human Caco2 cells assessed as drug recovery after 2 hrs. Format: ADME, cell-based. The conditions noted are these: caco-2, 2 h.
Series [5] in a line: Apparent permeability across basolateral to apical side in human Caco2 cells assessed as drug recovery after 2 hrs. Format: ADME, cell-based. To be noted: caco-2, 2 h.
A short description of series [6]: Cmax in NMRI mouse at 10 mg/kg, ip measured up to […]rs on day 1 by LC-MS/MS analysis. It is filed as ADME, organism-based. On the set-up: route intraperitoneal, dose 10 mg/kg. To be noted: in vivo. The gist of the method:
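Female NMRI mice, uninfected (n=3), received a single ip dose of 10 mg/kg at 10 mL/kg, in 1% DMSO/99% of 20% (w/v) SBEβ-CD in water. Tail-vein blood was collected into K2EDTA at 0.0833 to 24 h and diluted with an equal volume of water. Samples underwent liquid–liquid extraction with nifedipine as internal standard, followed by LC-MS/MS.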

Series [7] in a line: Cmax in ABT-treated NMRI mouse at 30 mg/kg, ip measured up to 6 hrs on day 1 by LC-MS/MS analysis. Format: ADME, organism-based. On the set-up: route intraperitoneal, dose 30 mg/kg/day, time <=6. To be noted: in vivo. The procedure, abridged:
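Female NMRI mice, uninfected (n=3), were given ABT 50 mg/kg/day 1 h before each ip dose of 30 mg/kg/day, in a vehicle of 4% DMSO and 20% Captisol, as a 0.2 mL injection. Blood was sampled at 0.5, 2, 4 and 6 h on day 1. Samples underwent liquid–liquid extraction with nifedipine as internal standard, followed by LC-MS/MS.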

Series [8] is described as follows: Cmax in ABT-treated NMRI mouse infected with Trypanosoma brucei brucei STIB795 at 30 mg/kg, ip measured up to 6 hrs on day 1 by LC-MS/MS analysis. It is filed as ADME, organism-based. On the set-up: route intraperitoneal, dose 30 mg/kg/day, time <=6. The conditions noted are these: in vivo. The procedure, abridged: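 Female NMRI mice were infected ip with 10^4 bloodstream-form T. b. brucei STIB795. From day 3 they received ABT 50 mg/kg/day 1 h before ip dosing at 30 mg/kg/day (n=3), in a vehicle of 4% DMSO and 20% Captisol, for 5 days. Blood was sampled at 0.5, 2, 4 and 6 h on day 1. Quantitation was by LC-MS/MS after liquid–liquid extraction with nifedipine as internal standard.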

Series [9] in a line: Tmax in NMRI mouse at 10 mg/kg, ip measured up to 6 hrs on day 1 by LC-MS/MS analysis. It is filed as ADME, organism-based. The conditions noted are these: in vivo. The gist of the method:
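Uninfected female NMRI mice given 10 mg/kg ip at 10 mL/kg in 1% DMSO/99% of 20% (w/v) SBEβ-CD in water, n=3. Tail-vein blood collected into K2EDTA at 0.0833–24 h and diluted 1:1 with water. Extracted with internal standard nifedipine and quantified by LC-MS/MS.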

Series [10] is described as follows: Tmax in ABT-treated NMRI mouse at 30 mg/kg, ip measured up to 6 hrs on day 1 by LC-MS/MS analysis. Format: ADME, organism-based. The conditions noted are these: in vivo, dose 30 mg/kg/day. The gist of the method: (§1)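 Female NMRI mice, infected with STIB795 or uninfected, pretreated with ABT 50 mg/kg po 1 h before 30 mg/kg ip. Vehicle 4% DMSO, 20% Captisol. Tail blood taken at 0.5, 2, 4 and 6 h on day 1 and diluted with water. Liquid–liquid extraction with nifedipine internal standard, then LC-MS/MS.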

Series [11] is described as follows: Tmax in ABT-treated NMRI mouse infected with Trypanosoma brucei brucei STIB795 at 30 mg/kg, ip measured up to 6 hrs on day 1 by LC-MS/MS analysis. To be noted: in vivo, dose 30 mg/kg/day. It is filed as ADME, organism-based. The procedure, abridged: as §1
The nature of series [12]: AUC (0 to t) in NMRI mouse at 10 mg/kg, ip measured up to 6 hrs on day 1 by LC-MS/MS analysis. It is filed as ADME, organism-based. To be noted: in vivo. On the set-up: route intraperitoneal, dose 10 mg/kg. The gist of the method: (§2)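 Female NMRI mice, uninfected, single ip dose 10 mg/kg at 10 mL/kg in 1% DMSO/99% of 20% (w/v) SBEβ-CD (Captisol) in water. Tail-vein blood into K2EDTA at 0.0833, 0.25, 0.5, 1, 2, 4, 6, 8 and 24 h. Blood diluted 1:1 in water, liquid–liquid extraction with nifedipine internal standard, LC-MS/MS.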

Series [13] in a line: AUC(0 to t) in ABT-treated NMRI mouse at 30 mg/kg, ip measured up to 6 hrs on day 1 by LC-MS/MS analysis. On the set-up: route intraperitoneal, dose 30 mg/kg/day, time <=6. Format: ADME, organism-based. The conditions noted are these: in vivo. The procedure, abridged: (§3)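 Uninfected female NMRI mice (n=3), oral 1-aminobenzotriazole 50 mg/kg/day 1 h before each ip dose of 30 mg/kg/day (0.2 mL; vehicle 4% DMSO, 20% Captisol). Blood sampled at 0.5, 2, 4 and 6 h on day 1. Samples processed by liquid–liquid extraction with nifedipine internal standard, then LC-MS/MS.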

A short description of series [14]: AUC(0 to t) in ABT-treated NMRI mouse infected with Trypanosoma brucei brucei STIB795 at 30 mg/kg, ip measured up to 6 hrs on day 1 by LC-MS/MS analysis. On the set-up: route intraperitoneal, dose 30 mg/kg/day, time <=6. To be noted: in vivo. Format: ADME, organism-based. The gist of the method: (§4)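 Female NMRI mice infected ip with 10^4 bloodstream T. b. brucei STIB795 in TDB glucose. Dosing began day 3 after infection with parasitemia confirmed (n=3): oral ABT 50 mg/kg 1 h before ip 30 mg/kg (0.2 mL; 4% DMSO, 20% Captisol). Blood taken at 0.5, 2, 4, 6 h on day 1, extracted with nifedipine internal standard, LC-MS/MS.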

Series [15] in a line: AUC in NMRI mouse at 10 mg/kg, ip measured up to 6 hrs on day 1 by LC-MS/MS analysis. Format: ADME, organism-based. The conditions noted are these: in vivo. On the set-up: route intraperitoneal, dose 10 mg/kg. The procedure, abridged: as §2
A short description of series [16]: AUC in ABT-treated NMRI mouse at 30 mg/kg, ip measured up to 6 hrs on day 1 by LC-MS/MS analysis. Format: ADME, organism-based. On the set-up: route intraperitoneal, dose 30 mg/kg/day, time <=6. To be noted: in vivo. The procedure, abridged:
as §3

A short description of series [17]: AUC in ABT-treated NMRI mouse infected with Trypanosoma brucei brucei STIB795 at 30 mg/kg, ip measured up to 6 hrs on day 1 by LC-MS/MS analysis. It is filed as ADME, organism-based. On the set-up: route intraperitoneal, dose 30 mg/kg/day, time <=6. To be noted: in vivo. The gist of the method: as §4

As to `FC(F)(F)CNc1nc(Nc2ccsc2)nc2[nH]cnc12`, the logD in series [1] stood at 3.1.
The compound `Cn1nccc1Nc1nc(NCC(F)(F)F)c2nc[nH]c2n1` displayed a logD in [1] of 1.9. Besides, the Papp is reported as 5.8 10^-6 cm/s in series [2] and 44 10^-6 cm/s in series [3]. Also, the Drug recovery in series [4] is listed as 87%; in [5] it was 102%. Besides, the figures for the Cmax in [6], in series [7] and in [8] were 11.8 µM, 15.767 µg/mL and 17.267 µg/mL, respectively. Further, the Tmax in [9] is 15 min; in series [10] it was 30 min; in series [11], 30 min. In addition, the results for the AUCt in [12], in series [13] and in series [14] were 5.34 µg·h/mL, 51.799 µg·h/mL and 77.666 µg·h/mL, respectively. In addition, the AUC in [15] is 5.35 µg·h/mL; in series [16] it was 52.521 µg·h/mL; in series [17], 83.443 µg·h/mL.
